Here are results for 90 compounds from PubChem BioAssay AID2097 (Broad Institute, 2009).

The campaign covered roughly 300,000 compounds. About 120 (0.04%) were called active. For the sample, actives were picked, then their nearest neighbours and some compounds at random. A number with no mark means an inactive call.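 Rule for the calls: active = more than half of replicate wells score below -50%, meaning over 50% inhibition versus plate controls; inconclusive = some replicates but at most half score below -50%; inactive = no replicate scores below -50%.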

Glycogen synthase kinase-3 beta (Homo sapiens), sequence (P49841 whole entry, looked up): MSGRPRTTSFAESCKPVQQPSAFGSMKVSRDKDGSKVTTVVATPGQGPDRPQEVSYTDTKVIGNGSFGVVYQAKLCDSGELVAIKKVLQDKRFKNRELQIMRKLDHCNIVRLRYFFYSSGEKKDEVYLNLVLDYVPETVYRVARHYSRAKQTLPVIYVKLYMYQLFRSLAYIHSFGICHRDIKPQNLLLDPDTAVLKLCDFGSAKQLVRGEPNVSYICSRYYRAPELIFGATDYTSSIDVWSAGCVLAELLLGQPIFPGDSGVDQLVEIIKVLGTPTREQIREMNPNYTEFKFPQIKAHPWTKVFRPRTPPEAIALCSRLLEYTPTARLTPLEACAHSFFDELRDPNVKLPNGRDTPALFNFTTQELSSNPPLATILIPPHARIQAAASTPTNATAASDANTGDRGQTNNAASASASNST

The target in the experiment is Glycogen synthase kinase-3 beta (Homo sapiens) (UniProt P49841). Briefly: blockers of GSK3B enzyme activity – biochemical, cell-free homogeneous, HTS, primary screen (AID 2097).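 Note: 0% = median DMSO wells and -100% = median GW8510 positive control wells.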 Conditions: GST-GSK3beta kinase, ADP-Glo luminescence, 60 min; at 10 µM; hits give low values. The essentials:
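Assay system: GST-tagged human GSK3beta kinase, cell-free; Input: 1.6 ng GSK3beta; Medium: Tris/MgCl2 kinase buffer; Timing: 60 min enzyme reaction, room temperature; Signal: ADP-Glo luminescence quantifying ADP generated by kinase; Evaluation: score relative to plate controls; Benchmarks: DMSO neutral wells and GW8510 at 20 µM as positive.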
Turning to `COCCn1c(SCC(=O)Nc2ccccc2F)nc2c(c1=O)SCC2`, the activity score (negative = inhibition) is 0.573%. Consider `CN1CCN(/N=C/c2ccc(-c3ccc([N+](=O)[O-])cc3)o2)CC1`, for which the activity score (negative = inhibition) is -0.646%. The figure for `CC1CC2=C(CC1/C=N/NC(N)=S)C(C)(C)CCC2` (stereo not given) is -1.32%; for `COC(=O)C1=NNC2(c3ccc(C)cc3)C(=O)N(c3cccc(C)c3C)C(=O)C12` (stereo not given) it is 1.69%; for `CCCc1ccc(OCC(O)CN2CCN(C(=O)OCC)CC2)cc1` (stereo not given) it is 4.1%. Next, `O=C(CSc1ccc(-c2ccc(-n3cccn3)cc2)nn1)Nc1ccc([N+](=O)[O-])cc1`: -1.44%. The figure for `COc1ccc(N(CC(=O)N2CCCCCC2)S(=O)(=O)c2ccccc2)cc1` is -4.12%.

Consider `Cc1c(NC(=S)NC(=O)CCc2ccccc2)c(=O)n(-c2ccccc2)n1C`, for which the activity score (negative = inhibition) is 0.697%. Next, `CC1(C)Cc2ccccc2/C(=C/C(=O)c2ccccc2)N1`: -1.05%; `CC(C)(C)c1ccc(C(=O)NNC(=O)Cc2ccccc2)cc1`: -1.05%. Take `COC(=O)/C(=C\Nc1ccccc1)NC(=O)c1ccc(Cl)cc1Cl`: the activity score (negative = inhibition) was 1.73%. The figure for `O=C(CCCN1C(=O)CSc2ncccc21)N1CCN(c2cccc(C(F)(F)F)c2)CC1` is -4.32%; for `Oc1c(Cl)cc(Cl)cc1/C=N/c1ncn[nH]1` it is 0.992%. Regarding `O=C(Nc1ccccc1)Nc1nnc(COc2ccccc2F)s1`, the activity score (negative = inhibition) is 0.847%. `COC(C[C@H](O)CC(=O)[C@@H](C)OCc1ccccc1)OC`: the activity score (negative = inhibition) is -8.84%. The figure for `CCCCn1c(=O)c(CCC(=O)OCC(=O)Nc2ccc(C)c(Cl)c2)nc2ccccc21` is -3%. For the compound `O=C(NCc1ccco1)C1CCCN1S(=O)(=O)c1ccccc1C(F)(F)F` (stereo not given), the activity score (negative = inhibition) is 1.38%. Next, `C=CCn1cc(C(=O)NCc2ccc(Cl)cc2)c(=O)c2cc(S(=O)(=O)N(CC)CC)ccc21`: 4.27%. As to `Nc1cccnc1Sc1ccccc1`, the activity score (negative = inhibition) is -4.02%. Next, `Cc1nn(-c2ccccc2)c2c1c(C)c(CCC(=O)NCC1CCCO1)c(=O)n2C` (stereo not given): -0.881%; `COC(=O)c1ccc2c(C(C)(C)O)c(C(C)(C)O)[nH]c2c1`: 0.923%; `COc1ccc(C(=O)Oc2ccc(-c3nnco3)cc2)cc1S(=O)(=O)N1CCOCC1`: 2.99%. Next, `CC(C)c1ccc(NC(=O)CCN2C(=O)c3ccc([N+](=O)[O-])cc3C2=O)cc1`: -3.13%.

On to `Nc1nonc1-n1nnc(C(=O)N/N=C\c2ccncc2)c1CN1CCCCC1`, for which the activity score (negative = inhibition) was -94.2% (active).

`O=[N+]([O-])c1ccc(NCCCN2CCOCC2)c(Cl)c1`: the activity score (negative = inhibition) was -5.04%. Next, `O=C(OCc1nnc(-c2ccccc2)o1)c1cc(=O)[nH]c2ccccc12`: -0.304%. As for `C[C@H](NC(=O)[C@@H]1Cc2ccccc2CN1C(=O)OC(C)(C)C)C(=O)NC1CCCC1`, the activity score (negative = inhibition) was 0.0958%. The figure for `COCCCNC(=O)CNC(=S)N(Cc1cc(OC)c(OC)c(OC)c1)C1CCCC1` is -1.22%. Next, `O=CN1CCN(C(=O)c2ccc3c(c2)OCO3)CC1`: 2.93%. The figure for `Nc1nonc1-n1nnc(C(=O)N/N=C/c2ccccc2O)c1CN1CCCC1` is -36.9%; for `C=CCN1CCN(C(=O)CCCc2ccccc2)CC1` it is 3.12%.

`COc1cc(C(=O)NCc2nnc(SCC(=O)Nc3nc4ccc(C)cc4s3)o2)cc(OC)c1OC`: the activity score (negative = inhibition) is -2.02%.

For `CN(C)S(=O)(=O)c1ccc(N2CCCC2)c(C(=O)Nc2ccc(Br)cc2F)c1`, the activity score (negative = inhibition) is 3.14%. Next, `CCn1cc(C(=O)NCCC(=O)NCCO)c(=O)c2cc3c(cc21)OCO3`: -2.21%; `O=C(C1CC1)N1N=C2CCCCC2C1(O)C(F)(F)F` (stereo not given): -1.66%. Turning to `COc1ccc(CCC(C)N2CCc3ccccc3C2)cc1` (stereo not given), the activity score (negative = inhibition) is 3.34%. On to `COc1ccc([N+](=O)[O-])cc1NC(=O)COC(=O)/C=C/c1ccco1`, for which the activity score (negative = inhibition) was 1.89%. Next, `OCCCNc1nc(-c2ccccc2)c2cc(Cl)ccc2n1`: 0.00658%; `CCOc1ccc(NC(=O)c2ccc(NC(=O)CN3C(=O)C(=O)N(CC(C)C)C3=O)cc2)cc1`: 0.0927%. The figure for `CC(=O)N1CCSc2ccc(S(=O)(=O)N3CCC(C)CC3)cc21` is 1.34%. Next, `O=C1CCN(CCc2ccccc2)CCN1CCOc1ccccc1`: 3.91%; `Nc1nc(NCCCN2CCOCC2)nc(Nc2ccccc2)c1[N+](=O)[O-]`: -73.5% (active); `CCOc1ccc(/C=N/Nc2nncc(-c3ccccc3)n2)cc1OC`: -0.0724%.

Consider `O=C1NC(Nc2nc3ccccc3s2)(C(F)(F)F)C(=O)N1C1CCCCC1` (stereo not given), for which the activity score (negative = inhibition) is -3.19%. Next, `CC(OC(=O)c1ccc(S(=O)(=O)N2CCOCC2)cc1)c1ccccc1` (stereo not given): -0.509%; `Cc1cc(C)c(-c2csc(NC(=O)CCCc3nc4ccccc4c(=O)[nH]3)n2)c(C)c1`: 2.17%. The figure for `CCOC(=O)C[C@H]1c2ccc(C(F)(F)F)cc2S(=O)(=O)N1c1ccccc1` is 3.21%; for `CCOc1ccccc1C(=O)NC1CC2CCCC(C1)N2Cc1ccccc1` (stereo not given) it is 1.55%. With `C/C(CC(=O)NCc1ccc(Cl)cc1)=N\NC(=O)COc1ccc(C)cc1Br`, the activity score (negative = inhibition) was -2.78%. Next, `COc1cc(CN2CCC(n3nccc3NC(=O)CCCc3ccccc3)CC2)ccc1O`: 1.56%; `O=C(NCc1ccco1)/C(=C\c1cccc([N+](=O)[O-])c1)NC(=O)c1ccco1`: -2.64%. As to `Cc1ccc(C2=NN(C)c3nc4ccccc4n3C2)cc1`, the activity score (negative = inhibition) is 1.54%.

On to `O=C(N/N=C/c1ccccc1O)/C(=C/c1ccccc1)CCO`, for which the activity score (negative = inhibition) was 0.241%. The figure for `CC(=O)Nc1cccc(C(=O)OCC(=O)c2ccc3c(c2)OCO3)c1` is 0.7%; for `Cc1ccc(S(=O)(=O)/N=S(\C)C(C)C)cc1` (stereo not given) it is -3.78%. The figure for `OCCCNc1nccc(-c2cc(Nc3cccc(Cl)c3)ncn2)n1` is -98.4% (active). The figure for `CCN(CC(=O)N1CCCC1)S(=O)(=O)c1ccc(F)cc1` is -0.618%. Consider `Cc1cccc(NC(=O)C2CC(=O)OC23CCCC3)c1` (stereo not given), for which the activity score (negative = inhibition) was 2.08%. Take `Cc1ccc(NC(=O)Cn2cccc2C2=NC(c3ccccc3)CO2)c(C)c1` (stereo not given): the activity score (negative = inhibition) is -1.16%.

Regarding `NC(=O)C[n+]1cccc(C(N)=O)c1`, the activity score (negative = inhibition) is 2.13%. Next, `Cc1ccc(C2SCC(=O)N2c2ccccc2)cc1` (stereo not given): -1.18%; `O=C(CCN1C(=O)C2C3C=CC(C3)C2C1=O)Oc1ccc2ccccc2c1` (stereo not given): 1.85%; `Nc1nc(CC(=O)CSc2ccc(Cl)cc2)nc(Nc2ccc(F)cc2)n1`: 0.55%. The figure for `Cc1cc(C)n2nc(C(=O)N(C)C(c3ccccc3)c3ccccc3)nc2n1` is -1.04%. Turning to `NNC(=O)c1nnn(-c2nonc2N)c1CN1CCCC1`, the activity score (negative = inhibition) is 2.11%. Next, `O=[N+]([O-])c1ccccc1S(=O)(=O)Nc1cccc2cccnc12`: 0.31%; `CCC(C(=O)OCC(=O)Nc1ccccc1-c1ccccc1)c1ccccc1` (stereo not given): 0.894%; `Cc1cccc(-c2nc3c(c(SCC(=O)N4CCOCC4)n2)CCCC3)c1`: -0.852%. For `COc1ccc2c(c1OC)C(=O)N(c1ccc(O)cc1)C2`, the activity score (negative = inhibition) was -1.79%. The figure for `Cc1nnc(C)c2c(C)n(N)c(C)c12` is 1.96%. Turning to `Cc1ccc(C(=O)NC2CCN(C(=O)Nc3ccccc3Cl)CC2)cc1`, the activity score (negative = inhibition) was 2.37%. The figure for `O=C(Cc1ccccc1)NCC1OCCc2ccccc21` (stereo not given) is 1.24%; for `CC(C)n1cnc2c(Nc3cccc(Cl)c3)nc(N(CCO)CCCO)nc21` it is -11.5%.

`C1=C(N2CCOCC2)/C(=C/c2nc3ccccc3[nH]2)CC1`: the activity score (negative = inhibition) is -1.13%.

As for `CC(=O)C1=C(C)NC(C)=C(C(C)=O)C1c1cn(-c2ccccc2)nc1-c1cccs1`, the activity score (negative = inhibition) is -1.7%.

For the compound `COc1ccccc1-n1c(=S)[nH]c2c(sc(=S)n2-c2ccc(C)cc2C)c1=O`, the activity score (negative = inhibition) is -0.962%. Next, `Cc1cc(/C=N/Nc2ccc([N+](=O)[O-])cn2)c(C)n1-c1cccc(C(=O)O)c1`: -14.7%. Next, `Cc1c(CCC(=O)N[C@@H](CC(C)C)C(=O)O)c(=O)oc2c(C)c3oc4c(c3cc12)CCCC4`: -23.5%; `COc1ccc(-c2ccc(OC(=O)NC3CCS(=O)(=O)C3)cc2)cc1` (stereo not given): 1.32%; `COc1ccccc1NC(=O)CCC(=O)N1CC(C)Oc2ccc(C)cc21` (stereo not given): -0.0566%. Next, `CCCCC(NC(=O)c1cccc(Br)c1)C(=O)O` (stereo not given): -0.419%. Consider `O=C(C1CCN(S(=O)(=O)Cc2ccccc2)CC1)N1CCCc2ccccc21`, for which the activity score (negative = inhibition) is 4.16%. For the compound `CC(C)(C)NC(=O)CSC(=Nc1ccccc1F)NC#N`, the activity score (negative = inhibition) is 0.51%.

In the case of `C=CCc1cccc(/C=N/NC(=O)COc2ccc(-n3cnnn3)cc2)c1O`, the activity score (negative = inhibition) was -4.1%.

As for `O=C1COc2ccc(C(=O)COC(=O)C3CC(O)CN3S(=O)(=O)c3ccc(Cl)cc3)cc2N1` (stereo not given), the activity score (negative = inhibition) was 1.53%.

Take `CSC1=NC2(C)CCCCC2C12C=CC(=O)C=C2` (stereo not given): the activity score (negative = inhibition) was 2.87%. For `Cc1cc(C)c(OCCN2CC(C)OC(C)C2)c(Br)c1` (stereo not given), the activity score (negative = inhibition) was -2.1%. For the compound `O=S(=O)(NC1CC1)c1ccc(F)c(F)c1`, the activity score (negative = inhibition) was 1.68%. The figure for `C=C(C)C(=O)O[C@H]1C/C(C)=C\C(=O)/C=C(\C)[C@H](O)[C@@H]2OC(=O)C(=C)[C@@H]21` is 2.58%; for `COc1ccccc1C(=O)N(C1=NC(C)CS1)c1ccc(Cl)cc1` (stereo not given) it is 6.2%.
